Measured values as given in ChEMBL document CHEMBL1629457 (J Med Chem, 2010).
Bridge positions count the residues as written; N and C are the ends. Peptide text beside a SMILES is read from it.

Experiments:
Oxytocin receptor [1] = target: T1, Oxytocin receptor (Homo sapiens, UniProt P30559); experiment: Activity at oxytocin receptor expressed in COS1 cells assessed as IP-one generation by HTRF assay; assay type: cell-based, COS-1
T1 sequence (P30559 whole entry): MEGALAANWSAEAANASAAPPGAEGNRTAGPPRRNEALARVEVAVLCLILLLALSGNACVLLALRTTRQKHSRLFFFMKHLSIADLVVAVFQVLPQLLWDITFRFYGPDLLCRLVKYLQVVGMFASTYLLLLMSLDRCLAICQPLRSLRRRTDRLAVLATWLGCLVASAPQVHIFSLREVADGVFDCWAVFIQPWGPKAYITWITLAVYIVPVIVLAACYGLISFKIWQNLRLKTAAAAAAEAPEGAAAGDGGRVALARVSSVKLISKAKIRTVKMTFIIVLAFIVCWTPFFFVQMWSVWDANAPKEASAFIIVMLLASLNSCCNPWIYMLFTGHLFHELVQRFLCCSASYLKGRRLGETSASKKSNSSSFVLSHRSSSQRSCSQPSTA
Procedure, shortened: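 Human OTR transiently transfected into COS-1 cells (Lipofectamine2000, DNA ratio 2); assayed 48 h post-transfection. Cells stimulated with increasing compound concentrations in HEPES buffer containing 50 mM LiCl, pH 7.4, 1 h at 37 °C, 5% CO2. Lysed with HTRF reagents (Eu cryptate anti-IP-one antibody, d2-IP-one), 1 h room temperature. Read 665/590 nm after 340 nm excitation. EC50; triplicates, n = 3-6.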

Oxytocin receptor [2] = target: T1, Oxytocin receptor; experiment: Displacement of [3H]OT from oxytocin receptor expressed in COS1 cells; assay type: cell-based, COS-1
Procedure, shortened: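 Membranes from COS-1 cells transiently transfected with OTR, harvested 48 h post-transfection; 5 μg protein per well. Incubated with 2 nM [3H]OT and competitor (10 pM to 10 μM) on scintillation proximity beads in buffer with 0.1% BSA. Shaken 1 h at room temperature, then scintillation counted.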

[3] = Half life in […] by LC/MS and RP-HPLC method; assay type: ADME, cell-free, Serum; settings: human
Procedure, shortened: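 Human plasma pre-warmed 30 min at 37 °C. Peptide (0.3 mM stock in 0.1 M phosphate, pH 7.2) added at 50 μL per 300 μL plasma, then incubated at 37 °C. Samples taken at 1, 2, 3, 4, 12, 24 and 48 h and quenched in ACN/NaCl/TFA extraction buffer. Analysed by RP-HPLC and LC-MS. Half-life from a one-phase decay fit, n = 3-6.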

Compound | EC50 (Oxytocin receptor [1]) [nM] | Ki (Oxytocin receptor [2]) [nM] | half-life [3] [h]
CC[C@H](C)[C@@H]1NC(=O)[C@H](Cc2ccc(O)cc2)NC(=O)[C@@H](N)CS[Se]C[C@@H](C(=O)N2CCC[C@H]2C(=O)N[C@@H](CC(C)C)NCC(N)=O)NC(=O)[C@H](CC(N)=O)NC(=O)[C@H](CCC(N)=O)NC1=O | 154 | 0.72 | 
CC[C@H](C)[C@@H]1NC(=O)[C@H](Cc2ccc(O)cc2)NC(=O)[C@@H](N)C[Te][Te]C[C@@H](C(=O)N2CCC[C@H]2C(=O)N[C@@H](CC(C)C)NCC(N)=O)NC(=O)[C@H](CC(N)=O)NC(=O)[C@H](CCC(N)=O)NC1=O | 27.3 | 7.6 | 24.2
CC[C@@H](C)[C@H]1NC(=O)[C@@H](CCC(N)=O)NC(=O)[C@@H](CC(N)=O)NC(=O)[C@H](NC(=O)[C@H]2CCCN2C(=O)[C@@H](CC(C)C)NC(=O)CN)CSSC[C@H](C(=O)O)NC(=O)[C@@H](Cc2ccc(O)cc2)NC1=O | > 100000 | > 100000 | 5.5
CC[C@H](C)[C@@H]1NC(=O)[C@H](Cc2ccc(O)cc2)NC(=O)[C@@H](N)CSSC[C@@H](C(=O)N2CCC[C@H]2C(=O)N[C@@H](CC(C)C)C(=O)NCC(N)=O)NC(=O)[C@H](CC(N)=O)NC(=O)[C@H](CCC(N)=O)NC1=O [OXYTOCIN] |  |  | 11.6
NC(=O)CC[C@@H]1NC(=O)[C@H](Cc2ccccc2)NC(=O)[C@H](Cc2ccc(O)cc2)NC(=O)[C@@H](N)CSSC[C@@H](C(=O)N2CCC[C@H]2C(=O)N[C@@H](CCCN=C(N)N)C(=O)NCC(N)=O)NC(=O)[C@H](CC(N)=O)NC1=O [VASOPRESSIN] |  |  | 1.7

Other lines, results leading:

EC50 (Oxytocin receptor [1]) [nM] | Ki (Oxytocin receptor [2]) [nM] | half-life [3] [h] | Compound
> 100000 | 1400 | > 48 | CC[C@H](C)[C@@H]1NC(=O)[C@H](Cc2ccc(O)cc2)NC(=O)[C@@H]2CSSC[C@H](NC(=O)[C@H](CC(N)=O)NC(=O)[C@H](CCC(N)=O)NC1=O)C(=O)N1CCC[C@H]1C(=O)N[C@@H](CC(C)C)C(=O)NCC(=O)N2
> 100000 | > 100000 | > 48 | CC[C@H](C)[C@@H]1NC(=O)[C@H](Cc2ccc(O)cc2)NC(=O)[C@@H]2CSSC[C@H](NC(=O)[C@H](CC(N)=O)NC(=O)[C@H](CCC(N)=O)NC1=O)C(=O)N1CCC[C@H]1C(=O)N[C@@H](CC(C)C)C(=O)NCC(=O)N[C@@H](C)C(=O)NCC(=O)N[C@@H](C)C(=O)NCC(=O)N[C@@H](C)C(=O)NCC(=O)N2 (cyclo(AGAGAGCYIQNCPLG); disulfide 7-12)
